The EC50 is the concentration that produces a half-maximal response. One may read the IC50 as the concentration that inhibits the measured activity by half. The inhibition is the change of the read-out against control, counted positive when it falls. The term Ki denotes the dissociation constant of the complex between target and ligand, obtained from inhibition or displacement.

Data on 2 molecules can be found in ChEMBL document CHEMBL5038630 (J Med Chem, 2022).

The target in test [1] is Glutamate NMDA receptor; Grin1/Grin2a (Rattus norvegicus) (UniProt P35439+Q00959). The test can be described thus: Agonist activity at rat GluN1/GluN2A NMDA receptor expressed in Xenopus oocytes assessed as maximal relative efficacy measured after 4 days in presence of L-glutamte by two-electrode voltage-clamp recording assay relative to glycine. In kind it is cell-based. To be noted: Oocyte, filed as agonist, time 4.0 day. In short, it runs like this: (§1)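 Rat GluN1 plus GluN2A or GluN2B cRNA (1:2) in Xenopus oocytes. TEVC at −40 mV, room temperature, 2–4 days post-injection. Bath: 90 mM NaCl, 1 mM KCl, 10 mM HEPES, 0.5 mM BaCl2, 0.01 mM EDTA, pH 7.4. Oocytes were BAPTA-injected before recording. Agonist applied with 300 μM L-Glu throughout. […] NR means <5% response at the stated concentration. 3–14 oocytes.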

Test [2] has as its target Glutamate NMDA receptor; Grin1/Grin2c (Rattus norvegicus) (UniProt P35439+Q00961). In words: Agonist activity at rat GluN1/GluN2C NMDA receptor expressed in Xenopus oocytes assessed as maximal relative efficacy measured after 4 days in presence of L-glutamte by two-electrode voltage-clamp recording assay relative to glycine. In kind it is cell-based. To be noted: Oocyte, filed as agonist, time 4.0 day. In short, it runs like this:
(§2)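 Xenopus oocytes were injected with rat GluN1 and GluN2C or GluN2D cRNA (1:2) and recorded by TEVC 2–4 days later at −40 mV, room temperature, pH 7.4 HEPES/NaCl/BaCl2 saline. Concentration-response with 300 μM L-Glu present. […] NR means <5% response at the concentration given. DMSO ≤0.5%. 3–14 oocytes.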

Test [3] addresses Ionotropic glutamate receptor NMDA 1/2D (Rattus norvegicus) (UniProt P35439+Q62645). The test can be described thus: Agonist activity at rat GluN1/GluN2D NMDA receptor expressed in Xenopus oocytes assessed as maximal relative efficacy measured after 4 days in presence of L-glutamte by two-electrode voltage-clamp recording assay relative to glycine. In kind it is cell-based. The settings on record: Oocyte, filed as agonist, time 4.0 day. In short, it runs like this:
as §2
For orientation: Two-electrode voltage clamp is typically applied to oocytes expressing channels or transporters.

The target in test [4] is Glutamate NMDA receptor; Grin1/Grin2b (Rattus norvegicus) (UniProt P35439+Q00960). In words: Agonist activity at rat GluN1/GluN2B NMDA receptor expressed in Xenopus oocytes assessed as maximal relative efficacy measured after 4 days in presence of L-glutamte by two-electrode voltage-clamp recording assay relative to glycine. In kind it is cell-based. The settings on record: Oocyte, filed as agonist, time 4.0 day. In short, it runs like this: as §1

Test [5] concerns the target Glutamate NMDA receptor; Grin1/Grin2a (Rattus norvegicus, UniProt P35439+Q00959). The test can be described thus: Agonist activity at rat GluN1/GluN2A NMDA receptor expressed in Xenopus oocytes measured after 4 days in presence of L-glutamte by two-electrode voltage-clamp recording assay. In kind it is cell-based, Oocyte. In short, it runs like this: (§3)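 Rat GluN1 plus GluN2A or GluN2B cRNA (1:2) in Xenopus oocytes. TEVC at −40 mV, room temperature, 2–4 days post-injection. Bath: 90 mM NaCl, 1 mM KCl, 10 mM HEPES, 0.5 mM BaCl2, 0.01 mM EDTA, pH 7.4. Oocytes were BAPTA-injected before recording. Agonist applied with 300 μM L-Glu throughout. NR means <5% response at the stated concentration. 3–14 oocytes.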

The target of test [6] is Glutamate NMDA receptor; Grin1/Grin2b (Rattus norvegicus, UniProt P35439+Q00960). The test can be described thus: Agonist activity at rat GluN1/GluN2B NMDA receptor expressed in Xenopus oocytes measured after 4 days in presence of L-glutamte by two-electrode voltage-clamp recording assay. In kind it is cell-based, Oocyte. In short, it runs like this:
as §3

Test [7] deals with Glutamate NMDA receptor; Grin1/Grin2c (Rattus norvegicus, UniProt P35439+Q00961). The test can be described thus: Agonist activity at rat GluN1/GluN2C NMDA receptor expressed in Xenopus oocytes measured after 4 days in presence of L-glutamte by two-electrode voltage-clamp recording assay. In kind it is cell-based, Oocyte. In short, it runs like this: (§4)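 Xenopus oocytes were injected with rat GluN1 and GluN2C or GluN2D cRNA (1:2) and recorded by TEVC 2–4 days later at −40 mV, room temperature, pH 7.4 HEPES/NaCl/BaCl2 saline. Concentration-response with 300 μM L-Glu present. NR means <5% response at the concentration given. DMSO ≤0.5%. 3–14 oocytes.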

Test [8] deals with Ionotropic glutamate receptor NMDA 1/2D (Rattus norvegicus, UniProt P35439+Q62645). In words: Agonist activity at rat GluN1/GluN2D NMDA receptor expressed in Xenopus oocytes measured after 4 days in presence of L-glutamte by two-electrode voltage-clamp recording assay. In kind it is cell-based, Oocyte. In short, it runs like this: as §4
Test [9] has as its system Oocyte. In words: Agonist activity at recombinant GluN1a/GluN2B NMDA receptor (unknown origin) expressed in Xenopus oocytes assessed as inhibition of glycine-induced activation of current measured at 10 uM after 4 days in presence of L-glutamte by two-electrode voltage-clamp recording assay. In kind it is cell-based. The settings on record: Homo sapiens, filed as agonist, time 4.0 day. In short, it runs like this:
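Oocytes expressing GluN1/2B were BAPTA-injected and held under two-electrode voltage clamp in continuous 300 μM L-Glu. […] Values are mean ± SEM from 12 oocytes.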

The nature of test [10]: Binding affinity at recombinant GluN1a/GluN2B NMDA receptor (unknown origin) expressed in Xenopus oocytes measured after 4 days in presence of L-glutamte by two-electrode voltage-clamp recording assay. In kind it is cell-based, Homo sapiens. The settings on record: oocyte.
The subject of test [11] is Oocyte. The test can be described thus: Agonist activity at mutant GluN1 F484A/T518 mutant//GluN3A NMDA receptor (unknown origin) expressed in Xenopus oocytes measured after 4 days in presence of glycine by two-electrode voltage-clamp recording assay. In kind it is cell-based. To be noted: Homo sapiens, time 4.0 day.
In test [12] the test system is Oocyte. The test can be described thus: Agonist activity at mutant GluN1 F484A/T518 mutant//GluN3B NMDA receptor (unknown origin) expressed in Xenopus oocytes measured after 4 days in presence of glycine by two-electrode voltage-clamp recording assay. In kind it is cell-based. The settings on record: Homo sapiens, time 4.0 day.
Test [13] in a line: Agonist activity at GluN1/GluN2A V783F mutant NMDA receptor (unknown origin) expressed in Xenopus oocytes measured after 4 days in presence of glycine by two-electrode voltage-clamp recording assay. In kind it is cell-based. The settings on record: Homo sapiens, Oocyte, 96 h. In short, it runs like this:
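Rat GluN1 and GluN2A cRNA (1:2) injected into Xenopus oocytes, which received 50 nL of 50 mM BAPTA 10–30 min before recording. TEVC done 2–4 days after injection at room temperature, −40 mV, in 90 mM NaCl, 1 mM KCl, 10 mM HEPES, 0.5 mM BaCl2, 0.01 mM EDTA, pH 7.4. Agonist applied with 300 μM L-Glu continuously present, DMSO <0.5%.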

Test [14] deals with Oocyte. In words: Agonist activity at wild type GluN1/GluN2A-V783L mutant NMDA receptor (unknown origin) expressed in Xenopus oocytes assessed as relative maximal efficacy measured at 10 uM after 4 days in presence of glycine by two-electrode voltage-clamp recording assay relative to glycine. In kind it is cell-based. The settings on record: Homo sapiens, time 4.0 day. In short, it runs like this:
(§5)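 Oocytes expressing GluN1 with wild-type GluN2A or with the GluN2A-V783L or V783F mutant were BAPTA-injected and recorded by TEVC in continuous 300 μM L-Glu. […] Values are mean ± SEM from 3–8 oocytes, compared with wild type by two-way ANOVA with Tukey's test.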

The subject of test [15] is Oocyte. In words: Agonist activity at wild type GluN1/ GluN2A-V783F mutant NMDA receptor (unknown origin) expressed in Xenopus oocytes assessed as relative maximal efficacy measured at 10 uM after 4 days in presence of glycine by two-electrode voltage-clamp recording assay relative to glycine. In kind it is cell-based. To be noted: Homo sapiens, time 4.0 day. In short, it runs like this: as §5

A short description of test [16]: Agonist activity at wild type GluN1/GluN2A NMDA receptor (unknown origin) expressed in Xenopus oocytes measured after 4 days in presence of L-glutamate by two-electrode voltage-clamp recording assay. To be noted: Homo sapiens, Oocyte, 96 h.
The subject of test [17] is GluN1/GluN2A (Rattus norvegicus). In words: Agonist activity at wild type GluN1/GluN2A NMDA receptor (rat) expressed in Xenopus oocytes assessed as relative maximal efficacy measured at 10 uM after 4 days in presence of glycine by two-electrode voltage-clamp recording assay relative to glycine. The settings on record: filed as agonist, time 4.0 day.

The source made the active and inactive calls. The rule behind the calls is not given here.

For the molecule `N[C@H](CO)C(=O)O`, the Rmax worked out at 96% in test [1], 111% in test [2], 93% in test [3] and 100% in test [4].

`CCc1ccccc1-c1ccc(C(=O)NC[C@@H](N)C(=O)O)o1`: the EC50 in test [5] came out at 93 nM; in test [7], 63 nM; in test [8], 150 nM; in test [13], 410 nM; in test [16] it was 110 nM. Besides, the IC50 in [6] came to 10000 nM. Besides, the inhibition in the test with Oocyte [9] is 47%. Besides, the Ki in test [10] was determined as 100 nM. Besides, the inhibition entry in the test with Oocyte [11] and with Oocyte [12] was “inactive” throughout. The Rmax in the test with Oocyte [14] was found to be 30%; with Oocyte [15], 9%; in test [17], 45%.
